Results reported in ChEMBL document CHEMBL5344415, “Synthesis and Characterization of Phenylalanine Amides Active against Mycobacterium abscessus and Other Mycobacteria” (J Med Chem, 2023).
Converted amounts (≈) assume the structure as drawn.

Tests used:
[1] = test system: Mycolicibacterium smegmatis; assay: Antibacterial activity against Mycobacterium smegmatis mc2 155 expressing tomato RFP assessed as bacterial growth inhibition incubated for 3 days in 7H9 medium by RFP fluorescence based broth microdilution method; assay type: functional; conditions: mc2 155, 72 h, time 3 day
Summary of the method: (§1)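 Broth microdilution in 7H9 with 10 % ADS and 0.05 % Tween 80. Twofold nine-point dilution series. Inoculum 5 x 10⁵ cells/mL taken from a mid-log preculture. Incubation at 37 °C, 3 days for M. smegmatis and M. abscessus, 5 days for M. intracellulare. Read-out by RFP fluorescence (ex 544/em 590 nm). Controls were 1 % DMSO and 100 μM amikacin. MIC₉₀ from duplicates, averaged.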

[2] = test system: Mycobacterium tuberculosis; assay: Antibacterial activity against Mycobacterium tuberculosis H37Rv ATCC 27294 assessed as bacterial growth inhibition incubated for 7 days in 7H9 medium by optical density based microplate reader analysis; assay type: functional; conditions: H37Rv ATCC 27294, 168 h, time 7 day
Summary of the method: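 Compounds serially diluted in flat-bottom 96-well plates. Mid-log culture mixed in to a final OD₆₀₀ of 0.05. Sealed plates incubated in humidified boxes at 37 °C for 7 days with shaking at 80 rpm. Turbidity read at 600 nm. MIC₉₀ taken from dose–response curves. Two biological replicates, averaged.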

[3] = test system: Mycobacteroides abscessus; assay: Antibacterial activity against Mycobacterium abscessus ATCC 19977 expressing tomato RFP assessed as bacterial growth inhibition incubated for 3 days in 7H9 medium by RFP fluorescence based broth microdilution method; assay type: functional; conditions: ATCC 19977, 72 h, time 3 day; summary of the method: as §1
[4] = test system: Mycobacteroides abscessus; assay: Antibacterial activity against Mycobacterium abscessus ATCC 19977 expressing tomato RFP assessed as bacterial growth inhibition incubated for 3 days in MHII medium by RFP fluorescence based broth microdilution method; assay type: functional; conditions: ATCC 19977, 72 h, time 3 day
Summary of the method: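 Broth microdilution in MHII broth with 0.05 % Tween 80, against the RFP-expressing strain. Twofold nine-point dilution series. Inoculum 5 x 10⁵ cells/mL from a mid-log preculture. Incubated 3 days at 37 °C. Read-out by RFP fluorescence (ex 544/em 590 nm). Controls were 1 % DMSO and 100 μM amikacin. MIC₉₀ from duplicates, averaged.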

[5] = test system: Mycobacterium intracellulare; assay: Antibacterial activity against Mycobacterium intracellulare ATCC 35761 expressing tomato RFP assessed as bacterial growth inhibition incubated for 5 days in 7H9 medium by RFP fluorescence based broth microdilution method; assay type: functional; conditions: ATCC 35761, 120 h, time 5 day; summary of the method: as §1
[6] = test system: Mycobacteroides abscessus; assay: Antibacterial activity against Mycobacterium abscessus Bamboo harboring inactive clarithromycin-sensitive erm41 C28 sequevar assessed as bacterial growth inhibition incubated for 3 days in 7H9 medium by optical density based method; assay type: functional; conditions: 72 h, time 3 day
[7] = test system: Mycobacteroides abscessus; assay: Antibacterial activity against Mycobacterium abscessus ATCC 19977 expressing tomato RFP infected in human THP-1 cells assessed as bacterial growth inhibition incubated for 4 days in RPMI medium by RFP fluorescence based assay; assay type: functional; conditions: ATCC 19977, 96 h, time 4 day
Summary of the method: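 RFP M. abscessus washed, moved into RPMI, filtered through 5 µm and opsonised with 10 % human serum for 30 min. THP-1 cells infected at MOI 5:1 with PMA 40 ng/mL for 4 h at 37 °C, then washed. Infected cells (1x10⁵/well) given a ten-point twofold series. Incubated 4 days at 37 °C, 5 % CO₂. Cells PFA-fixed and DAPI-stained. RFP quantified by imaging. Controls were DMSO and 1.5 µM bedaquiline. Duplicate.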

[8] = test system: A-375; assay: Cytotoxicity against human A-375 cells assessed as reduction in cell viability incubated for 72 hrs by SRB assay; assay type: toxicity, cell-based
[9] = test system: HT-29; assay: Cytotoxicity against human HT-29 cells assessed as reduction in cell viability incubated for 72 hrs by SRB assay; assay type: toxicity, cell-based
[10] = test system: MCF7; assay: Cytotoxicity against human MCF7 cells assessed as reduction in cell viability incubated for 72 hrs by SRB assay; assay type: toxicity, cell-based
[11] = test system: A2780; assay: Cytotoxicity against human A2780 cells assessed as reduction in cell viability incubated for 72 hrs by SRB assay; assay type: toxicity, cell-based
[12] = Cytotoxicity against mouse NIH3T3 cells assessed as reduction in cell viability incubated for 72 hrs by SRB assay; assay type: toxicity, cell-based; conditions: mouse, NIH3T3 cells
[13] = test system: HeLa; assay: Cytotoxicity against human HeLa cells assessed as reduction in cell viability incubated for 72 hrs by SRB assay; assay type: toxicity, cell-based
[14] = Kinetic solubility of compound in PBS at 0.78 to 500 uM measured immediately by nephelometric method; assay type: physicochemical; conditions: buffer, dose 0.78-500 µM
Summary of the method: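 DMSO stocks prediluted in DMSO, then diluted 1:50 into PBS (2 % DMSO final) and read immediately by nephelometry at 0.78–500 μM; blank-corrected data fitted by segmental regression; quadruplicates from one stock.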

| SMILES | MIC90 [1] | MIC90 [2] | MIC90 [3] | MIC90 [4] | MIC90 [5] | MIC50 [6] | MIC90 [6] | MIC50 [7] | MIC90 [7] | EC50 [8] | EC50 [9] | EC50 [10] | EC50 [11] | EC50 at 72 h [12] | EC50 [13] | Kinetic_solubility [14] |
| --- | --- | --- | --- | --- | --- | --- | --- | --- | --- | --- | --- | --- | --- | --- | --- | --- |
| O=C(N[C@H](Cc1ccccc1)C(=O)Nc1ccccc1C1CCSCC1)c1cccs1 | 6.25 µM (≈ 2.82 µg/mL) | > 25 µM | 50 µM (≈ 22.5 µg/mL) | 100 µM (≈ 45.1 µg/mL) | 6.25 µM (≈ 2.82 µg/mL) | 21 µM (≈ 9.46 µg/mL) | 44 µM (≈ 19.8 µg/mL) | > 100 µM | > 100 µM | > 30 µM | > 30 µM | > 30 µM | > 30 µM | > 30 µM | > 30 µM | 39 µM |
| O=C(N[C@H](Cc1ccccc1)C(=O)Nc1cc(F)ccc1N1CCSCC1)c1cccs1 | 3.13 µM (≈ 1.47 µg/mL) | 1.56 µM (≈ 0.733 µg/mL) | 25 µM (≈ 11.7 µg/mL) | 50 µM (≈ 23.5 µg/mL) | 0.78 µM (≈ 0.366 µg/mL) | 1.4 µM (≈ 0.657 µg/mL) | 14 µM (≈ 6.57 µg/mL) | 3.13 µM (≈ 1.47 µg/mL) | > 100 µM | > 30 µM | > 30 µM | > 30 µM | > 30 µM | > 30 µM | > 30 µM | 37 µM |
| O=C(N[C@H](Cc1ccc(O)cc1)C(=O)Nc1cc(F)ccc1N1CCS(=O)(=O)CC1)c1cccs1 | 6.25 µM (≈ 3.24 µg/mL) | 0.78 µM (≈ 0.404 µg/mL) | 6.25 µM (≈ 3.24 µg/mL) | 3.13 µM (≈ 1.62 µg/mL) | 0.05 µM (≈ 0.0259 µg/mL) | 0.4 µM (≈ 0.207 µg/mL) | 9 µM (≈ 4.66 µg/mL) | 6.25 µM (≈ 3.24 µg/mL) | 25 µM (≈ 12.9 µg/mL) | > 30 µM | 29.8 µM | > 30 µM | 29.7 µM | > 30 µM | > 30 µM | 170 µM |
| O=C(N[C@H](Cc1ccc(O)cc1)C(=O)Nc1cc(F)ccc1N1CCSCC1)c1cccs1 | 12.5 µM (≈ 6.07 µg/mL) | 0.78 µM (≈ 0.379 µg/mL) | 12.5 µM (≈ 6.07 µg/mL) |  | 0.1 µM (≈ 0.0486 µg/mL) | 1.6 µM (≈ 0.777 µg/mL) | 15 µM (≈ 7.28 µg/mL) | 12.5 µM (≈ 6.07 µg/mL) | 50 µM (≈ 24.3 µg/mL) | > 30 µM | > 30 µM | > 30 µM | > 30 µM | > 30 µM | > 30 µM | 78 µM |
| O=C(N[C@H](Cc1ccccc1)C(=O)Nc1cc(F)ccc1N1CC[S+]([O-])CC1)c1ccccc1F | 1.56 µM (≈ 0.776 µg/mL) | 0.78 µM (≈ 0.388 µg/mL) | 3.31 µM (≈ 1.65 µg/mL) | 3.13 µM (≈ 1.56 µg/mL) | 0.2 µM (≈ 0.0995 µg/mL) | 0.52 µM (≈ 0.259 µg/mL) | 2 µM (≈ 0.995 µg/mL) | 0.39 µM (≈ 0.194 µg/mL) | 12.5 µM (≈ 6.22 µg/mL) | > 30 µM | > 30 µM | > 30 µM | > 30 µM | > 30 µM | > 30 µM | 184 µM |
| O=C(N[C@H](Cc1cccs1)C(=O)Nc1ccccc1N1CCOCC1)c1ccccc1F | 1.56 µM (≈ 0.708 µg/mL) | 3.13 µM (≈ 1.42 µg/mL) | 6.25 µM (≈ 2.83 µg/mL) | 12.5 µM (≈ 5.67 µg/mL) | 0.78 µM (≈ 0.354 µg/mL) | 2 µM (≈ 0.907 µg/mL) | 7 µM (≈ 3.17 µg/mL) | 6.25 µM (≈ 2.83 µg/mL) | 25 µM (≈ 11.3 µg/mL) | > 30 µM | > 30 µM | > 30 µM | > 30 µM | > 30 µM | > 30 µM | 39 µM |
| O=C(N[C@H](Cc1ccsc1)C(=O)Nc1ccccc1N1CC[S+]([O-])CC1)c1ccccc1F | 1.56 µM (≈ 0.758 µg/mL) | 3.13 µM (≈ 1.52 µg/mL) | 6.25 µM (≈ 3.04 µg/mL) | 12.5 µM (≈ 6.07 µg/mL) | 0.2 µM (≈ 0.0971 µg/mL) | 1.5 µM (≈ 0.728 µg/mL) | 4.4 µM (≈ 2.14 µg/mL) | 6.25 µM (≈ 3.04 µg/mL) | 50 µM (≈ 24.3 µg/mL) | > 30 µM | > 30 µM | > 30 µM | > 30 µM | > 30 µM | > 30 µM | 96 µM |
